Data reported in ChEMBL document CHEMBL3526048, “In vitro metabolism of rivoglitazone, a novel peroxisome proliferator-activated receptor γ agonist, in rat, monkey, and human liver microsomes and freshly isolated hepatocytes” (Drug Metab Dispos, 2011).

Tests used:
[1] = test system: Hepatocyte; experiment: Drug level in rat hepatocytes treated with [14C]-rivoglitazone at 30 uM after 3 hrs by radio-HPLC/LC-MS/MS analysis in presence of UDPGA, UDPGA/SAM and NADPH-generating system; assay type: ADME, cell-based
[2] = molecular target: Cytochrome P450 2C19 (Homo sapiens, UniProt P33261); experiment: Activity of human CYP2C19 expressed in microsomes isolated from baculovirus infected insect cell assessed as enzyme-mediated 5-(4-((6-methoxy-1H-benzo[d]imidazol-2-yl)methoxy)benzyl)thiazolidine-2,4-dione formation at 20 uM after 2 hrs by radio-HPLC/LC-MS/MS analysis in presence of NADPH-generating system and NADPH-generating system/SAM; assay type: ADME
How it was run: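 Baculovirus/insect-cell microsomes expressing single human CYPs, 1 mg/ml protein, with 50 mM potassium phosphate (pH 7.4) or 100 mM Tris-HCl (pH 7.5). NADPH-generating system: 2 mM NADP⁺, 20 mM glucose 6-phosphate, 2 units/ml G6PDH, 10 mM MgCl₂. [¹⁴C]rivoglitazone at 20 μM, 2 h at 37°C with shaking. Control used insect-cell control supersomes. Stopped with acetonitrile; supernatant concentrated under nitrogen; metabolites analysed by radio-HPLC, LC-MS and LC-MS/MS.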

[3] = molecular target: T1, Cytochrome P450 1A2 (Homo sapiens, UniProt P05177); experiment: Activity of human CYP1A2 expressed in microsomes isolated from baculovirus infected insect cell assessed as enzyme-mediated 3-(4-((6-methoxy-1-methyl-1H-benzo[d]imidazol-2-yl)methoxy)phenyl)-2-(methylsulfinyl)propanamide formation at 20 uM after 2 hrs by radio-HPLC/LC-MS/MS analysis in presence of NADPH-generating system/SAM; assay type: ADME
T1 sequence (P05177 whole entry): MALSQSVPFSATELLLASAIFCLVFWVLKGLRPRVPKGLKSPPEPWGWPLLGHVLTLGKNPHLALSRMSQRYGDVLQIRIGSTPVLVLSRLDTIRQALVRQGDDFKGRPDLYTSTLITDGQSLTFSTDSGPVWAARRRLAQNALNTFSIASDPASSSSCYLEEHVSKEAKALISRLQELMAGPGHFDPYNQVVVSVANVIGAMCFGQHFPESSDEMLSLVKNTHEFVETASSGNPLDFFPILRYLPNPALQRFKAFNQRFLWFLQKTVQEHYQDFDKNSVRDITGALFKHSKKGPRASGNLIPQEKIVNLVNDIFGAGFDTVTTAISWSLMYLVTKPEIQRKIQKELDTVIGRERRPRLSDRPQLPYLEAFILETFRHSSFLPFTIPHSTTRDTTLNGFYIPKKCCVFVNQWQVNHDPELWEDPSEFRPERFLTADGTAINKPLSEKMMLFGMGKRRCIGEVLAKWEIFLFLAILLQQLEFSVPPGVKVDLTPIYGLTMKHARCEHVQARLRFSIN

[4] = molecular target: T2, UDP-glucuronosyltransferase 2B7 (Homo sapiens, UniProt P16662); experiment: Activity of human UGT2B7 expressed in microsomes isolated from baculovirus infected insect cell assessed as enzyme-mediated 5-(4-((6-hydroxy-1-methyl-1H-benzo[d]imidazol-2-yl)methoxy)benzyl)thiazolidine-2,4-dione formation at 20 uM after 4 hrs by radio-HPLC/LC-MS/MS analysis in presence of NADPH-generating system/SAM; assay type: ADME
T2 sequence (P16662 whole entry): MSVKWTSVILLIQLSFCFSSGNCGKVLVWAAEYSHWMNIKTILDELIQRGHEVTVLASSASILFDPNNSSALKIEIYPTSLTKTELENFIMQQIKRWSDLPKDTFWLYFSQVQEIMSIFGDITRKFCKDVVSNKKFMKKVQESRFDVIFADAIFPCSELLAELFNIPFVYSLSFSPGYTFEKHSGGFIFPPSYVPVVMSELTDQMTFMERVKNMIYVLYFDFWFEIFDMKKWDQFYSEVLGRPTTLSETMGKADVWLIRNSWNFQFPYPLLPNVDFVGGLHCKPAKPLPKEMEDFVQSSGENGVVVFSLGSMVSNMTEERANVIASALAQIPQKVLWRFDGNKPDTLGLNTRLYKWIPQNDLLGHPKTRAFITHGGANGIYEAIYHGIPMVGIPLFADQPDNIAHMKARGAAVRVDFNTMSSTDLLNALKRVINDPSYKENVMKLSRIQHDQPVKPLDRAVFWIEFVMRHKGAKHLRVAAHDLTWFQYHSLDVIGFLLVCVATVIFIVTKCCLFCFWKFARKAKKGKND

[5] = molecular target: Cytochrome P450 3A4 (Homo sapiens, UniProt P08684); experiment: Activity of human CYP3A4 expressed in microsomes isolated from baculovirus infected insect cell assessed as enzyme-mediated 3-(4-((6-methoxy-1-methyl-1H-benzo[d]imidazol-2-yl)methoxy)phenyl)-2-(methylsulfonyl)propanamide formation at 20 uM after 2 hrs by radio-HPLC/LC-MS/MS analysis in presence of NADPH-generating system/SAM; assay type: ADME
[6] = molecular target: T2, UDP-glucuronosyltransferase 2B7; experiment: Activity of human UGT2B7 expressed in microsomes isolated from baculovirus infected insect cell assessed as enzyme-mediated 2-amino-3-((1-carboxy-2-(4-((6-methoxy-1-methyl-1H-benzo[d]imidazol-2-yl)methoxy)phenyl)ethyl)disulfanyl)propanoic acid formation at 20 uM after 4 hrs by radio-HPLC/LC-MS/MS analysis in presence of UDPGA and UDPGA/SAM; assay type: ADME
[7] = molecular target: Cytochrome P450 3A5 (Homo sapiens, UniProt P20815); experiment: Activity of human CYP3A5 expressed in microsomes isolated from baculovirus infected insect cell assessed as enzyme-mediated 2-((4-((2,4-dioxothiazolidin-5-yl)methyl)phenoxy)methyl)-1-methyl-1H-benzo[d]imidazol-6-yl hydrogen sulfate formation at 20 uM after 2 hrs by radio-HPLC/LC-MS/MS analysis; assay type: ADME
How it was run: (§1)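 Baculovirus-insect-cell microsomes expressing the human CYP (1 mg/ml protein) were incubated with [14C]rivoglitazone (20 μM) in 50 mM potassium phosphate (pH 7.4) or 100 mM Tris-HCl (pH 7.5) with an NADPH-generating system (2 mM NADP+, 20 mM glucose 6-phosphate, 2 units/ml G6PDH, 10 mM MgCl2) for 2 h at 37°C. Insect-cell control supersomes served as the control. Reactions were stopped with acetonitrile, and the concentrated supernatants were analysed by radio-HPLC, LC-MS and LC-MS/MS.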

[8] = test system: Liver microsome; experiment: Drug metabolism in Sprague-Dawley rat liver microsomes assessed as formation of 2-mercapto-3-(4-((6-methoxy-1-methyl-1H-benzo[d]imidazol-2-yl)methoxy)phenyl)propanamide at 20 uM after 2 hrs by radio-HPLC/LC-MS/MS analysis in presence of NADPH-generating system and NADPH-generating system/SAM; assay type: ADME
[9] = molecular target: Cytochrome P450 2C9 (Homo sapiens, UniProt P11712); experiment: Activity of human CYP2C9 expressed in microsomes isolated from baculovirus infected insect cell assessed as enzyme-mediated 2-((4-((2,4-dioxothiazolidin-5-yl)methyl)phenoxy)methyl)-1-methyl-1H-benzo[d]imidazol-6-yl hydrogen sulfate formation at 20 uM after 2 hrs by radio-HPLC/LC-MS/MS analysis; assay type: ADME; how it was run: as §1
[10] = Drug metabolism in cynomolgus monkey liver microsomes assessed as formation of 2-mercapto-3-(4-((6-methoxy-1-methyl-1H-benzo[d]imidazol-2-yl)methoxy)phenyl)propanoic acid at 20 uM after 2 to 4 hrs by radio-HPLC/LC-MS/MS analysis in presence of UDPGA, UDPGA/SAM and NADPH-generating system; assay type: ADME, Macaca fascicularis
[11] = molecular target: T2, UDP-glucuronosyltransferase 2B7; experiment: Activity of human UGT2B7 expressed in microsomes isolated from baculovirus infected insect cell assessed as enzyme-mediated (2S,3S,4S,5R,6R)-6-((1-carboxy-2-(4-((6-methoxy-1-methyl-1H-benzo[d]imidazol-2-yl)methoxy)phenyl)ethylthio)carbonylamino)-3,4,5-trihydroxytetrahydro-2H-pyran-2-carboxylic acid formation at 20 uM after 4 hrs by radio-HPLC/LC-MS/MS analysis in presence of NADPH-generating system/SAM; assay type: ADME
[12] = molecular target: Cytochrome P450 2D6 (Homo sapiens, UniProt P10635); experiment: Activity of human CYP2D6 expressed in microsomes isolated from baculovirus infected insect cell assessed as enzyme-mediated 3-(4-((6-methoxy-1-methyl-1H-benzo[d]imidazol-2-yl)methoxy)phenyl)-2-(methylthio)propanamide formation at 20 uM after 2 hrs by radio-HPLC/LC-MS/MS analysis in presence of NADPH-generating system/SAM; assay type: ADME
Sequence of Cytochrome P450 2D6 (P10635 whole entry): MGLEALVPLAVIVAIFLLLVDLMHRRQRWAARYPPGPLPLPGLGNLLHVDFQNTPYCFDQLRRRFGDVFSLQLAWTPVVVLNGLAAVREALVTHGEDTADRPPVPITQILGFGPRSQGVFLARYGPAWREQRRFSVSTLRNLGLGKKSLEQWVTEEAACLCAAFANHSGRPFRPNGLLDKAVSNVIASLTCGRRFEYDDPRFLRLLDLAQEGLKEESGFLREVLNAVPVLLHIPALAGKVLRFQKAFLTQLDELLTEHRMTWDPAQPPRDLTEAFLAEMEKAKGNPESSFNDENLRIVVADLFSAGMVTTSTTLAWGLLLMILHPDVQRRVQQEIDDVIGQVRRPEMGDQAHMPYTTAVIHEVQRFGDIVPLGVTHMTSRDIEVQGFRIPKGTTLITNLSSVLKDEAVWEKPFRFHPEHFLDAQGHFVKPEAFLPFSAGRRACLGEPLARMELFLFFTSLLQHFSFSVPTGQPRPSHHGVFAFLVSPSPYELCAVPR

Sequence of Cytochrome P450 3A4 (P08684 whole entry): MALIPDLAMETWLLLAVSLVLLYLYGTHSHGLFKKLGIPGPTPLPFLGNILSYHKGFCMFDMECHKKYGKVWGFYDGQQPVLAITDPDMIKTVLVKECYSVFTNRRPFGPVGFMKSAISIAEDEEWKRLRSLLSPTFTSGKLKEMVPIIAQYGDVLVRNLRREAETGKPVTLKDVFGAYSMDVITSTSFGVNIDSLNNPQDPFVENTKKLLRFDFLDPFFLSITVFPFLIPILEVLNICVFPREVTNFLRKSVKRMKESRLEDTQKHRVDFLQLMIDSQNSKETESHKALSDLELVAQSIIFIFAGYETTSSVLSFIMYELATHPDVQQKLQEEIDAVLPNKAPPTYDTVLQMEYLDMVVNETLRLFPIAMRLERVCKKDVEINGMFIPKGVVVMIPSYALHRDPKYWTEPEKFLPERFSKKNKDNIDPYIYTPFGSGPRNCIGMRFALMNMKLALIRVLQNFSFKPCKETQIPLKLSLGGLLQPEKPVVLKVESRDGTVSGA
Sequence of Cytochrome P450 2C19 (P33261 whole entry): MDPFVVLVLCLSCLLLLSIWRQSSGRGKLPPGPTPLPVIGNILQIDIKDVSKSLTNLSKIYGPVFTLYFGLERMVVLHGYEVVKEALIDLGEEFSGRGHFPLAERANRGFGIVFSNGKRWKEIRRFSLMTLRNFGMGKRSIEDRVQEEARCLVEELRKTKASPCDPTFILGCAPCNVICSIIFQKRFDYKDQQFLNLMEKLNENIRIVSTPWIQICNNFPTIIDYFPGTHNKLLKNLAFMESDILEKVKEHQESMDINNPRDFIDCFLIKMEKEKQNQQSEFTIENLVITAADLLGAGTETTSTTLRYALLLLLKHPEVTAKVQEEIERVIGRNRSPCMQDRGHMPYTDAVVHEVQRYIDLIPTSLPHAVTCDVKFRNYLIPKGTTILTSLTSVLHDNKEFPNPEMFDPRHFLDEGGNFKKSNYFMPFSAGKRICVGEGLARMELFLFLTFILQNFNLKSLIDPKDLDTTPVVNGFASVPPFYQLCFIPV
Sequence of Cytochrome P450 3A5 (P20815 whole entry): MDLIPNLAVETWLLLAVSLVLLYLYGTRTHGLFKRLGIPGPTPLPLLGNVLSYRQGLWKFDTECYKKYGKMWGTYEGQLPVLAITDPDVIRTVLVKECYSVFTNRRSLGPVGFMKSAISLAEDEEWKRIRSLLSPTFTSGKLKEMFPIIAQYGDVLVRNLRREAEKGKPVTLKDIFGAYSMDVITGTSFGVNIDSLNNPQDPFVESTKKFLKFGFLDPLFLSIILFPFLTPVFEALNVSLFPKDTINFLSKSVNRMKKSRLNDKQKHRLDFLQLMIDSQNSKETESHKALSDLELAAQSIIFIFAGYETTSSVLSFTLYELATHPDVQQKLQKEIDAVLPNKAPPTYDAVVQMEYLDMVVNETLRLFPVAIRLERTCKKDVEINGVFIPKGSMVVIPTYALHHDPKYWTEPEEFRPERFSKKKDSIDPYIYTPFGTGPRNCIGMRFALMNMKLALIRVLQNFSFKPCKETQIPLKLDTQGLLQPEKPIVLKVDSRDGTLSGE
Sequence of Cytochrome P450 2C9 (P11712 whole entry): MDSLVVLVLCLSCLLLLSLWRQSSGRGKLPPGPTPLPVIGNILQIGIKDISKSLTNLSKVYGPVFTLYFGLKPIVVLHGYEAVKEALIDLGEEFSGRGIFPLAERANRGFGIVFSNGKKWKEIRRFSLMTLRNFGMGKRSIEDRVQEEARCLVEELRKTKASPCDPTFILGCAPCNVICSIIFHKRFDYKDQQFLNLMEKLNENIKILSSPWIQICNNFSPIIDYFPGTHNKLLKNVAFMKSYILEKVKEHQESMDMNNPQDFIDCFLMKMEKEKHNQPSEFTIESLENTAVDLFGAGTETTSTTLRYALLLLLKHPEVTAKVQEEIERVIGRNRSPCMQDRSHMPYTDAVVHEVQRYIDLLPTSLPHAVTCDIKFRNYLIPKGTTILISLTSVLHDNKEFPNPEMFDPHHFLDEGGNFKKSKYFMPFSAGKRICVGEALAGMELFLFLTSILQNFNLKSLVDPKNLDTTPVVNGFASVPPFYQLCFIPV

SMILES | Drug metabolism [1] | Drug metabolism [2] | Drug metabolism [3] | Drug metabolism [4] | Drug metabolism [5] | Drug metabolism [6] | Drug metabolism [7] | Drug metabolism [8] | Drug metabolism [9] | Drug metabolism [10] | Drug metabolism [11] | Drug metabolism [12]
COc1ccc2nc(COc3ccc(CC(S)C(=O)O)cc3)n(C)c2c1 (configuration not stated) | metabolite_not_detected |  |  |  |  |  |  |  |  |  |  | 
COc1ccc2nc(COc3ccc(C[14CH]4SC(=O)NC4=O)cc3)n(C)c2c1.Cl (racemic) |  | metabolite_detected | metabolite_not_detected | metabolite_not_detected | metabolite_not_detected | metabolite_not_detected | metabolite_not_detected | metabolite_detected | metabolite_not_detected | metabolite_detected | metabolite_detected | metabolite_not_detected
